For 96 molecules, cytotoxicity results are on record in ChEMBL document CHEMBL4513216, “Probing the Open Global Health Chemical Diversity Library for Multistage-Active Starting Points for Next-Generation Antimalarials” (ACS Infect Dis, 2020).

Structures are written as SMILES.

This data set in a line: Toxicity liver stage against HepG2, at 10uM. It is filed as cell-based. Details: test concentration 10 uM, cell line HepG2-A16-CD81EGFP. The conditions noted are these: human, HepG2-A16-CD81EGFP cells; read-out: INHIBITION
In short, it runs like this: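 Uninfected HepG2-A16-CD81EGFP cells, 3 × 10^3 per well, 1536-well, plated on prespotted compound at 10 μM final, parasite-free screening media added to match infected plates; puromycin 10 μM positive, DMSO 0.5% negative; run in parallel with 48 h PbLuc assay at 37 °C, 5% CO2; viability by CellTiter-Glo luminescence, normalized to controls.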
For the molecule `CC(C)C1CCCN1C(=O)c1ccc(-n2ncc(C#N)c2N)cc1` (stereo unspecified), the cytotoxicity at 10 µM is -1.89%.

`O=C(C[S+]([O-])Cc1ccccc1F)N1CCc2sccc2C1` (stereo unspecified): the cytotoxicity at 10 µM is -8.02%.

As to `Cc1cccc(C)c1NC(=O)c1cccc(N(C)S(C)(=O)=O)c1C`, the cytotoxicity at 10 µM was found to be 3.03%.

As for `Cc1csc(N2CCN(Cc3ccccn3)CC2C)n1` (stereo unspecified), the cytotoxicity at 10 µM is -8.84%.

In the case of `CCOCCN1CCN(CC(=O)NC2(C#N)CCCC2)CC1CC` (stereo unspecified), the cytotoxicity at 10 µM is 7.73%.

On to `CCNc1cc2c(nn1)CCN(C(=O)c1cccnc1N(C)C)C2`, for which the cytotoxicity at 10 µM was -13.4%.

Turning to `CN(CCCNC(=O)c1ccccc1OCC(N)=O)CC(F)(F)F`, the cytotoxicity at 10 µM was -7.53%.

Regarding `CC(C)c1noc(CN(C)C(=O)C2COc3ccccc3C2)n1` (stereo unspecified), the cytotoxicity at 10 µM is 2.77%.

Turning to `Cc1ccccc1NC(=O)N1CCN(Cc2noc(C3CC3)n2)CC1`, the cytotoxicity at 10 µM is -17%.

As for `COCc1nnc(C(=O)N2CC(N3CCCCC3)C2)o1`, the cytotoxicity at 10 µM is -3.57%.

On to `NC(=O)C1CCN(Cc2csc(-c3ncccn3)n2)CC1`, for which the cytotoxicity at 10 µM is -6.04%.

As for `CN(CC(=O)N1CCCC1Cn1cccn1)C1CC1` (stereo unspecified), the cytotoxicity at 10 µM is -9.39%.

For `COCCN1CCC2(CCCN(C(=O)c3cnoc3C)C2)C1=O` (stereo unspecified), the cytotoxicity at 10 µM is -23.8%.

For `COc1cc(C(=O)NCCc2ccc(Cl)cc2)on1`, the cytotoxicity at 10 µM was -0.295%.

Turning to `Cc1ccc(CN2CCc3ncc(CNC(=O)C4CCC4)n3CC2)o1`, the cytotoxicity at 10 µM stood at 8.71%.

Consider `CCC(=O)N(c1ccc(C(=O)OC)cc1C)C(C)C`, for which the cytotoxicity at 10 µM was determined as 0.814%.

In the case of `NC(=O)Nc1cccc(C(=O)N(Cc2ccc(F)cc2)C2CC2)c1`, the cytotoxicity at 10 µM is -10.1%.

Take `CCNC(=O)COc1ccccc1N1CCCC(C)C1` (stereo unspecified): the cytotoxicity at 10 µM was found to be 8.06%.

Consider `CC(c1cccc(Cl)c1)N(C)Cc1nc2c(cnn2C)c(=O)[nH]1` (stereo unspecified), for which the cytotoxicity at 10 µM was -10.5%.

As for `Cc1cnc(C)c(N2CC[C@H](N3CCOCC3)[C@H](CCCO)C2)n1`, the cytotoxicity at 10 µM came to 6.12%.

On to `CCc1nsc(N2CCN(CC(=O)Nc3c(C)n[nH]c3C)CC2)n1`, for which the cytotoxicity at 10 µM is -3.63%.

With `Cc1ccc(=O)n(CC2(O)CCN(Cc3cnc(C)nc3)CC2)n1`, the cytotoxicity at 10 µM came to 4.3%.

As to `CCC(C(=O)NCCc1nc(C)cc(C(F)(F)F)n1)n1cccn1` (stereo unspecified), the cytotoxicity at 10 µM is -9.77%.

For the molecule `CC(C)(C)c1nc(CN(Cc2cccs2)CC2CCCO2)no1` (stereo unspecified), the cytotoxicity at 10 µM is -10%.

On to `CCC1CCCCN1C(=O)Cn1nc(-c2cc(C)oc2C)cc(N)c1=O` (stereo unspecified), for which the cytotoxicity at 10 µM was found to be 2.44%.

Regarding `Cc1noc(C2CN(CC(=O)NCC3CCCO3)C2)n1` (stereo unspecified), the cytotoxicity at 10 µM was -2.56%.

On to `COC(=O)c1cccc(C(=O)N2CCN(C(=O)N(C)C)CC2(C)C)c1`, for which the cytotoxicity at 10 µM is 11.9%.

As to `N#Cc1cnc(N2Cc3cnn(Cc4ccc(F)cc4)c3C2)nc1N`, the cytotoxicity at 10 µM is 4.84%.

Regarding `Cc1nc(CC(=O)N2CCN(Cc3ccc(C#N)cc3)CC2)cs1`, the cytotoxicity at 10 µM came to 1.91%.

For `COc1ccc(C2Nc3ccccc3C3=NCCCN32)cc1OC` (stereo unspecified), the cytotoxicity at 10 µM amounted to 6.05%.

As to `O=C(c1cocn1)N1C[C@H]2CCC[C@@]2(COc2ccccn2)C1`, the cytotoxicity at 10 µM was -0.798%.

Turning to `CCOc1ccc(S(=O)(=O)N(CCOC)Cc2ccoc2)cc1F`, the cytotoxicity at 10 µM came out at 8.31%.

`CC(=O)N1N=C(c2ccccc2)OC1C(=O)NCCc1ccc(Cl)cc1` (stereo unspecified): the cytotoxicity at 10 µM amounted to 3.68%.

As to `c1ccc(-n2cc(CN3CCCC(Cn4cncn4)C3)nn2)cc1` (stereo unspecified), the cytotoxicity at 10 µM is 1.52%.

On to `CN1CCOC(CN(C(=O)CN2CCCC2=O)c2nccs2)C1` (stereo unspecified), for which the cytotoxicity at 10 µM is -7.06%.

In the case of `O=C(NCc1cccc(N2CCCCC2=O)c1)[C@@H](O)c1ccccc1`, the cytotoxicity at 10 µM is -8.31%.

Turning to `c1cn(-c2cnc(C3CCNCC3)cn2)cn1`, the cytotoxicity at 10 µM is -5.72%.

Consider `Cc1cc(Nc2cnccn2)cc(C2CCCNC2)n1` (stereo unspecified), for which the cytotoxicity at 10 µM was 4.75%.

On to `CCOC(=O)NCCC(=O)NCc1ccnc(Oc2ccc(F)cc2)c1`, for which the cytotoxicity at 10 µM amounted to 6.74%.

Take `O=S(=O)(Cc1nc(C2CC2)no1)c1cc(F)ccc1F`: the cytotoxicity at 10 µM came out at 7.81%.

For the molecule `Cn1cc(NS(=O)(=O)c2ccc3c(c2)CCCC3)ccc1=O`, the cytotoxicity at 10 µM amounted to 40.7%.

Take `N#Cc1cnc(NCc2ccc(C(=O)NC3CC3)cc2)c(Cl)c1`: the cytotoxicity at 10 µM is -0.18%.

Regarding `CCCn1nc(C)c2c(C(F)F)cc(=O)n(CC(=O)O)c21`, the cytotoxicity at 10 µM was 1.76%.

As for `Cc1cccc(CN2CCC3(CCN(c4cccnc4)C3=O)C2)n1` (stereo unspecified), the cytotoxicity at 10 µM is -1.63%.

As to `CCn1nc(C)c(CCn2ccnc2-c2cc3n(n2)CCCNC3)c1C`, the cytotoxicity at 10 µM was -2.1%.

`CN(C)Cc1csc(-c2nccn2CCc2cccnc2)c1`: the cytotoxicity at 10 µM was -51.2%.

Consider `CC(Oc1ccc2c(c1)OCO2)C(=O)Nc1ccon1` (stereo unspecified), for which the cytotoxicity at 10 µM turned out to be 1.09%.

Regarding `Cn1c(C(F)(F)F)nn(CCNC(=O)c2ccccn2)c1=O`, the cytotoxicity at 10 µM was -1.4%.

As for `N#Cc1ccc(N2CCCN(C(=O)CC3CCCO3)CC2)cc1` (stereo unspecified), the cytotoxicity at 10 µM was -4.69%.

For `CCN(C)c1ncnc2c1CCN(C(=O)[C@H]1CCCO1)CC2`, the cytotoxicity at 10 µM was 3.38%.

Regarding `CN(C)CCN1CCOCC12CCN(C(=O)C1CC1)CC2`, the cytotoxicity at 10 µM is -7.45%.

For `Cc1ccc(C(=O)N2CCc3ncnc(C)c3CC2)o1`, the cytotoxicity at 10 µM amounted to 7.89%.

With `Cc1cc(C)c2nc(CN3CCCC(c4cc[nH]n4)C3)cc(O)c2c1` (stereo unspecified), the cytotoxicity at 10 µM is -3.97%.

With `CCc1nc(CNCC2CCCN2c2cccnn2)cs1` (stereo unspecified), the cytotoxicity at 10 µM is -7.69%.

Consider `CC(NS(=O)(=O)CCc1ccccn1)c1ccccc1Br` (stereo unspecified), for which the cytotoxicity at 10 µM was -4.74%.

On to `CCS(=O)(=O)NCCN1CCc2ccc(F)cc2C1C` (stereo unspecified), for which the cytotoxicity at 10 µM worked out at 6.88%.

`O=C(Cc1ccsc1)N1CCC(Cn2cc(CCO)nn2)CC1`: the cytotoxicity at 10 µM stood at 1.67%.

For the molecule `Cc1nc2c(c(=O)[nH]1)CN(C(=O)CC[C@@H]1CCCN3CCCC[C@H]13)C2`, the cytotoxicity at 10 µM came to 17%.

As for `O=C(Nc1cc(-c2ccccn2)no1)C1CC1`, the cytotoxicity at 10 µM is -5.34%.

With `CCN1CCC2(CN(C(C)=O)CC23CCN(C(=O)N(C)C)CC3)C1=O` (stereo unspecified), the cytotoxicity at 10 µM was determined as 4.88%.

Take `Cc1nn(CCC#N)c(C)c1[C@@H]1C=C[C@@H](NCc2ccc(F)cc2)C1`: the cytotoxicity at 10 µM amounted to 2%.

For `Cc1cc(NC(=O)CN2CCCC2c2noc(C)n2)n(C)n1` (stereo unspecified), the cytotoxicity at 10 µM is -2.3%.

As for `Cc1ccc(CN2C[C@H](NC(=O)c3nccn3C)[C@H]3OCCC[C@H]32)o1`, the cytotoxicity at 10 µM was -85%.

For `Cc1cncc(C(=O)N2C[C@H]3CCC[C@@]3(COc3ccccn3)C2)c1`, the cytotoxicity at 10 µM is 1.08%.

In the case of `CN(C)C(=O)CN1CCCC(Cc2ccc(N3CCCC3)nn2)C1` (stereo unspecified), the cytotoxicity at 10 µM is 3.77%.

As to `Cc1cc(OCC(=O)N2CCCC(c3nc(C)c(C)s3)C2)no1` (stereo unspecified), the cytotoxicity at 10 µM was -16.4%.

Regarding `O=C(Nc1cccnc1)[C@@H]1COC[C@H]2CN(C3CCCC3)C[C@H]21`, the cytotoxicity at 10 µM came out at 5.74%.

In the case of `Cc1cnc(N2C[C@H]3CCN(CC4CC4)C[C@@H]3C2)nc1`, the cytotoxicity at 10 µM is 7.55%.

With `CN(CC1CCCCO1)c1nc(-c2cccnc2)nc2c1CCNC2` (stereo unspecified), the cytotoxicity at 10 µM came to 3.01%.

Consider `Cc1nc2c(c(=O)[nH]1)CCN(Cc1ccc3c(c1)CCCN3C)C2`, for which the cytotoxicity at 10 µM is -1.87%.

As to `CC(c1nc(C2CC2)no1)N1CCN(Cc2ccsc2)CC1` (stereo unspecified), the cytotoxicity at 10 µM was 0.993%.

In the case of `CC(C)(CO)CNC(=O)c1ccnn1-c1ccc2ccccn12`, the cytotoxicity at 10 µM is 15.8%.

As to `O=C(CCc1cc(Cl)no1)N1CCN(CCn2cncn2)CC1`, the cytotoxicity at 10 µM is -1.84%.

For the molecule `Cc1cccc(CN2CCCC2c2cccc(CCC(=O)O)n2)c1` (stereo unspecified), the cytotoxicity at 10 µM was -12.6%.

In the case of `CCc1[nH]c2c(CNC(=O)C3CCN(C)C3)cc(C)cc2c1C` (stereo unspecified), the cytotoxicity at 10 µM is -7.71%.

`COc1ccc2c(c1)CC(NCc1cccc(NC(C)=O)c1)CC2` (stereo unspecified): the cytotoxicity at 10 µM is -39.2%.

As for `O=C(COC[C@@]12CCC[C@@H]1CN(C1CCCC1)C2)N1CCCC1`, the cytotoxicity at 10 µM is -112%.

As for `CC(C)NC(=O)c1nnn(-c2cccc(F)c2)c1C1CC1`, the cytotoxicity at 10 µM was -0.0198%.

In the case of `COc1ccccc1CCC(=O)N1CCCC(OCc2cccnc2)C1` (stereo unspecified), the cytotoxicity at 10 µM was found to be 2.98%.

On to `CC(C)(C)OC(=O)N1CCCN1C(=O)c1cccc2cc[nH]c12`, for which the cytotoxicity at 10 µM turned out to be 2.84%.

As for `N#Cc1ccnc(N2CCN(C(=O)c3ccc4c(c3)CCO4)CC2)c1`, the cytotoxicity at 10 µM is -5.75%.

For the molecule `COCCN(Cc1ccccc1)Cc1csc(-c2ncccn2)n1`, the cytotoxicity at 10 µM is 3.78%.

Consider `CCOCCN1CCN(CC(O)c2ccc(C)c(C)c2)CC1` (stereo unspecified), for which the cytotoxicity at 10 µM was -6.33%.

`Cc1c(Cn2ccnc2-c2cc(CN(C)C)cs2)cnn1C`: the cytotoxicity at 10 µM is -0.309%.

Consider `CC(C)c1nn(C)c(Cl)c1CNCc1cccnc1N(C)C`, for which the cytotoxicity at 10 µM amounted to 10.7%.

Take `O=C(COc1cccc2c1CCC2=O)NCC(F)(F)F`: the cytotoxicity at 10 µM was -8.74%.

As to `O=C(C[C@@H]1COC[C@H]2CN(Cc3ccc(F)cc3)C[C@@H]12)N1CCCCO1`, the cytotoxicity at 10 µM is -2.26%.

With `CN1CCN(Cc2cnn(-c3ccc(F)cc3)c2)[C@H]2CS(=O)(=O)C[C@H]21`, the cytotoxicity at 10 µM was determined as 12.8%.

Consider `CCS(=O)(=O)N1CCC(Oc2ccc(C#N)cc2)CC1`, for which the cytotoxicity at 10 µM was 16.8%.

Turning to `CS(=O)(=O)Cc1cccc(C(=O)NCC2Cc3ccccc3O2)c1` (stereo unspecified), the cytotoxicity at 10 µM was -16.5%.

For `c1ccc2c(c1)nnn2CCCNC1CCOC2(CCOCC2)C1` (stereo unspecified), the cytotoxicity at 10 µM was -4.66%.

As to `COCCN1CCc2ncc(CNc3cc(N(C)C)ncn3)n2CC1`, the cytotoxicity at 10 µM is -1.95%.

As for `COc1ccc(CNC(=O)C(NC(=O)Cc2ccccc2)C(C)C)cn1` (stereo unspecified), the cytotoxicity at 10 µM is -0.943%.

Consider `O=C(c1cccnc1)N(CCO)Cc1cc(Br)ccc1F`, for which the cytotoxicity at 10 µM turned out to be 12.7%.

As to `COc1ccc(-c2cc(CN)nc3ccnn23)cc1`, the cytotoxicity at 10 µM was -5.75%.

With `Cc1ccccc1[C@@H]1CN(C(=O)c2ccc3[nH]nnc3c2)C[C@H]1C(=O)O`, the cytotoxicity at 10 µM was -7.21%.
